pIC50: −log10 of the molar value. ≈ marks a conversion by molar mass, not a printed value. Calls of active or inactive are those of the source. The calls are words filed in the database; no cut-off is given here.
Legend:
[1] = Intrinsic clearance in rat liver microsomes assessed as metabolic turnover
[2] = Lipophilicity, log D of the compound at pH 7.4; conditions: buffer
[3] = Fraction unbound at serum; assay type: ADME, cell-free
How it was run: (§1)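 Serum or plasma protein binding reported as percentage free. Each value is the mean of at least n = 2 experiments.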

[4] = target: T1, Cathepsin K (Homo sapiens, UniProt P43235); experiment: Inhibition of human recombinant CatK assessed as suppression of enzyme-mediated Z-Phe-Arg-AMC cleavage incubated for 1 hrs by QFRET assay
T1 sequence (P43235 whole entry): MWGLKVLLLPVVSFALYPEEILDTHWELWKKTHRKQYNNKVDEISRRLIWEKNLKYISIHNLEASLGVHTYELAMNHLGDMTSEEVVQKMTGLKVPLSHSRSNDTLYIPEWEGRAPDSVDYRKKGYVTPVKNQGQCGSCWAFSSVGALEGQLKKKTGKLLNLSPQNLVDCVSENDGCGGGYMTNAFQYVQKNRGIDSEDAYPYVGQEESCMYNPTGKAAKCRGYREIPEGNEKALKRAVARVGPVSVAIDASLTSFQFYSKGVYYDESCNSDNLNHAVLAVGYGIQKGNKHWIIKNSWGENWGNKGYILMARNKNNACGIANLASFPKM

[5] = Aqueous solubility of the compound at pH 7.4; conditions: buffer
[6] = Oral bioavailability in Alderley Park Han Wistar rat at 2.0 mg/kg administered as single dose; assay type: ADME, organism-based; conditions: in vivo
How it was run: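 Fed male Alderley Park Han Wistar rats dosed po at 2.0 mg/kg as a suspension in 5% DMSO/95% HPMC/TWEEN; iv reference dose 2.0 mg/kg in 40% DMA/water. Single doses, at least two experiments of two animals each.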

[7] = Intrinsic clearance in human liver microsomes assessed as metabolic turnover
[8] = organism: Homo sapiens; experiment: Selectivity ratio of IC50 for human recombinant CatS to IC50 for human recombinant CatK
How it was run: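 Quenched-FRET cleavage assays with in-house recombinant human enzymes at 0.5 nM final. Cat K used 50 μM Z-Phe-Arg-AMC at pH 5.5 (acetate/EDTA). Cat S used 100 μM Z-Val-Val-Arg-AMC at pH 6.4 (potassium phosphate). Compounds were preincubated 30 min at RT, then reacted 1 h, stopped with acetic acid and read at ex 360/em 425 nm. Twelve concentrations; IC50s from variable-slope nonlinear regression; ratio Cat S/Cat K.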

[9] = target: Cathepsin B (Homo sapiens, UniProt P07858); experiment: Inhibition of human recombinant CatB assessed as suppression of enzyme-mediated Z-Arg-Arg-AMC cleavage by QFRET assay
How it was run: (§2)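 Recombinant human Cat B at 0.5 nM final was preincubated with compound for 30 min at room temperature. Z-Arg-Arg-AMC (100 μM final) was added in potassium phosphate buffer, pH 6.4, incubated 1 h, then stopped with acetic acid. Fluorescence read at ex 360/em 425 nm with background correction; IC50 by nonlinear regression.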

[10] = target: Procathepsin L (Homo sapiens, UniProt P07711); experiment: Inhibition of human recombinant CatL assessed as suppression of enzyme-mediated Z-Phe-Arg-AMC cleavage by QFRET assay; conditions: for pIC50: read-out: IC50
How it was run: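 Recombinant human Cat L at 0.1 nM final was preincubated with compound for 30 min, then Z-Phe-Arg-AMC (10 μM final) was added. QFRET cleavage was run 1 h at room temperature and stopped with acetic acid. Fluorescence read at ex 360/em 425 nm; IC50 by variable-slope nonlinear regression.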

[11] = target: Cathepsin S (Homo sapiens, UniProt P25774); experiment: Inhibition of human recombinant CatS assessed as suppression of enzyme-mediated Z-Val-Val-Arg-AMC cleavage by QFRET assay
How it was run: as §2, with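 “S” for “B”, “Z-Val-Val-Arg-AMC” for “Z-Arg-Arg-AMC”, “AMC fluorescence” for “Fluorescence”, “nm;” for “nm with background correction;”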

[12] = Intrinsic clearance in rat hepatocytes assessed as metabolic turnover measured per 10^6 cells; assay type: ADME, cell-based, Hepatocyte
How it was run: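 Intrinsic clearance from in vitro hepatocyte incubation, expressed in μL/min/10⁶ cells. Each value is the mean of at least n = 2 experiments.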

[13] = Fraction unbound in rat serum; assay type: ADME, cell-free; how it was run: as §1
[14] = Fraction unbound in human serum; assay type: ADME, cell-free; how it was run: as §1
[15] = Fraction unbound in dog serum; assay type: ADME, cell-free, Canis lupus familiaris; how it was run: as §1
[16] = Volume of distribution at steady state in Alderley Park Han Wistar rat at 2.0 mg/kg, po and 2.0 mg/kg, iv administered as single dose; assay type: ADME, organism-based; conditions: in vivo, read-out: Vdss
How it was run: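 Male Alderley Park Han Wistar rats, fed. Given single iv dose of 2.0 mg/kg as a solution in 40% DMA/water and single po dose of 2.0 mg/kg as a suspension in 5% DMSO/95% HPMC/TWEEN. At least two experiments, each with two animals.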

[17] = Oral bioavailability in Beagle dog at 1.0 mg/kg administered as single dose; conditions: in vivo
[18] = Volume of distribution at steady state in Beagle dog at 1.0 mg/kg, po and 1.0 mg/kg, iv administered as single dose; assay type: ADME, organism-based, Canis lupus familiaris; conditions: in vivo, read-out: Vdss
How it was run: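 Beagle dogs, fasted. Given single iv dose of 1.0 mg/kg as a solution in 10% DMSO/90% Sorensons and single po dose of 1.0 mg/kg as a suspension in 5% DMSO/95% HPMC/TWEEN. At least two experiments, each with two animals.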

[19] = Half life in Beagle dog at 1.0 mg/kg, iv administered as single dose; conditions: in vivo
[20] = in vivo; conditions: Alderley Park Han Wistar, rat, plasma, iv, 2 mg/kg
[21] = Half life in Alderley Park Han Wistar rat at 2.0 mg/kg, iv administered as single dose; conditions: in vivo
[22] = in vivo; conditions: Beagle, dog, plasma, iv, 1 mg/kg
[23] = Intrinsic clearance in dog hepatocytes assessed as metabolic turnover measured per 10^6 cells
[24] = Intrinsic clearance in human hepatocytes assessed as metabolic turnover measured per 10^6 cells
[25] = test system: Canis familiaris; experiment: In-vivo inhibition of CatK in orally dosed Alderley Park Beagle dog assessed as reduction in CTX-1 level at 0.1 to 2 mg/kg, po qd by ELISA; assay type: functional, organism-based; conditions: Canis lupus familiaris
How it was run: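 Male Alderley Park Beagles (12−14 months, 14−17 kg) gavaged at 0.1, 0.3 or 2.0 mg/kg in 5% DMSO + 95% HPMC/Tween, 5 mL/kg, with dosing started at the same time of day. Jugular blood was clotted ≥1 h at room temperature and serum spun down. Serum CTX-1 was measured by CrossLaps ELISA; points are mean n = 2.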

[26] = target: T2, Cathepsin K (Canis lupus familiaris, UniProt Q3ZKN1); experiment: Inhibition of dog recombinant CatK assessed as suppression of enzyme-mediated Z-Phe-Arg-AMC cleavage by QFRET assay
T2 sequence (Q3ZKN1 whole entry): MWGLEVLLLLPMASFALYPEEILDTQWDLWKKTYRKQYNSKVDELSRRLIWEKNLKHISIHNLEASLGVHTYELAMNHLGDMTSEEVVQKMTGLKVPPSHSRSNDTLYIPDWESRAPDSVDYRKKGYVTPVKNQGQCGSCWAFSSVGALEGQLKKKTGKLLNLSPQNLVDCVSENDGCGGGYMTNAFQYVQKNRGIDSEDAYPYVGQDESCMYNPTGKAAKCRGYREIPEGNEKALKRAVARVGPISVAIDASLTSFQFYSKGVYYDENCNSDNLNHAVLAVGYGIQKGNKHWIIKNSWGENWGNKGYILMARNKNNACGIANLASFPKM
How it was run: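 Recombinant dog Cat K at 0.5 nM final was preincubated with compound for 30 min at room temperature. Z-Phe-Arg-AMC (15 μM final) was added in sodium acetate buffer, pH 5.5, and incubated 1 h at room temperature in the dark, then stopped with 7.5% acetic acid. Fluorescence read at ex 360/em 425 nm; IC50 by nonlinear regression.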

Sequence of Procathepsin L (P07711 whole entry): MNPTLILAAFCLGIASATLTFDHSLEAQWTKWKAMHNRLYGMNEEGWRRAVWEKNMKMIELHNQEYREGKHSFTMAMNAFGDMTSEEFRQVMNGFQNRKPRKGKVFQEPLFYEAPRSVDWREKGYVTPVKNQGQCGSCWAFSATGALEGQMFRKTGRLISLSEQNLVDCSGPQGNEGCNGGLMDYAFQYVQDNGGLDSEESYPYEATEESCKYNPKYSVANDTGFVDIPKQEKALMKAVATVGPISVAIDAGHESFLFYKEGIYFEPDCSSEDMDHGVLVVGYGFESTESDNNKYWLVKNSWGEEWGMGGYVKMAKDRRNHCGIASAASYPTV
Sequence of Cathepsin S (P25774 whole entry): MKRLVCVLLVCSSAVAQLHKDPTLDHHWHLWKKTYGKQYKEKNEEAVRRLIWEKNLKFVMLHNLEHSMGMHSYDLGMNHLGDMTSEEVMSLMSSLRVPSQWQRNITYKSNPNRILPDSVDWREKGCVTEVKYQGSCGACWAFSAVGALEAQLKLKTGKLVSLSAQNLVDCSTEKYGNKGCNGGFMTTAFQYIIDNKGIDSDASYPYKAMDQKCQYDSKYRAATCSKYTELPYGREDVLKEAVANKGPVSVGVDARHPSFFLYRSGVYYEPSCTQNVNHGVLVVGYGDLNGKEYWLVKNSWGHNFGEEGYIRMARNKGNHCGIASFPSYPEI

microsomal CLint [1] [µL/min/mg] | logD [2] | pIC50 [4] | solubility [5] [µM] | bioavailability [6] [%] | microsomal CLint [7] [µL/min/mg] | pIC50 [9] | pIC50 [10] | pIC50 [11] | hepatocyte CLint [12] [µL/min/1e6 cells] | IC50 [10] | fraction unbound [13] | fraction unbound [14] | fraction unbound [15] | Vd [16] [L/kg] | bioavailability [17] [%] | Vd [18] [L/kg] | Compound | further results
> 350 | 3 | 7.60 | 580 (≈ 227 µg/mL) | 0 | – | – | – | – | – | – | – | – | – | – | – | – | N#CC1(NC(=O)[C@@H]2CCCC[C@H]2C(=O)N2CCc3oc4ccccc4c3C2)CC1 | fraction unbound [3]: 0.12
< 2 | < 0.5 | 6.59 | > 4600 | – | 5.1 | 5.01 | < 4.40 | 5.43 | – | – | – | – | – | – | – | – | CN(C)C(=O)[C@@H]1CCCC[C@H]1C(=O)NCC#N | Ratio IC50 [8]: 14
– | 2.4 | – | 822 (≈ 346 µg/mL) | – | 29 | < 5.54 | – | < 5.40 | 20 | Not Active | – | – | – | – | – | – | COc1ccc2[nH]c3c(c2c1)CN(C(=O)[C@@H]1CCCC[C@H]1C(=O)NC1(C#N)CC1)CC3 | –
– | 2.1 | 9.00 | 1500 (≈ 587 µg/mL) | 12 | – | < 5.54 | – | < 5.40 | – | Not Active | 0.42 | 0.33 | 0.38 | 1.6 | 59 | 0.9 | N#CC1(NC(=O)[C@@H]2CCCC[C@H]2C(=O)N2CCc3[nH]c4ncccc4c3C2)CC1 | –
– | -0.1 | 7.43 | 3560 (≈ 1040 µg/mL) | – | 7.9 | 5.12 | < 4.40 | 5.68 | < 2 | – | – | – | – | – | – | – | CN1CCN(C(=O)[C@@H]2CCCC[C@H]2C(=O)NCC#N)CC1 | –
> 250 | 3 | > 9.00 | 580 (≈ 237 µg/mL) | 3.8 | 41 | 5.45 | < 4.40 | < 5.40 | 126 | – | 0.16 | 0.14 | 0.13 | 2.3 | 82 | 1.2 | N#CC1(NC(=O)[C@@H]2CCCC[C@H]2C(=O)N2CCc3[nH]c4ccc(F)cc4c3C2)CC1 | half-life [19]: 1.8 h; clearance [20]: 63 mL/min/kg; half-life [21]: 0.6 h; clearance [22]: 10 mL/min/kg; hepatocyte CLint [23]: 6.7 µL/min/1e6 cells; hepatocyte CLint [24]: < 2.5 µL/min/1e6 cells
143 | 2.7 | 9.00 | 910 (≈ 355 µg/mL) | 8.2 | 26 | < 5.54 | – | < 5.40 | – | Not Active | – | – | – | – | – | – | N#CC1(NC(=O)[C@@H]2CCCC[C@H]2C(=O)N2CCc3[nH]c4ccccc4c3C2)CC1 | fraction unbound [3]: 0.23
67 | 2.7 | > 9.00 | – | 28 | 16 | < 5.54 | – | < 5.40 | – | Not Active | 0.17 | 0.17 | 0.22 | 2.3 | 65 | 1.7 | COc1cccc2c3c([nH]c12)CCN(C(=O)[C@@H]1CCCC[C@H]1C(=O)NC1(C#N)CC1)C3 | half-life [19]: 1.5 h; inhibition [25]: Active; clearance [20]: 53 mL/min/kg; pIC50 [26]: 9.10; half-life [21]: 1 h; clearance [22]: 10 mL/min/kg; hepatocyte CLint [23]: 2.5 µL/min/1e6 cells; hepatocyte CLint [24]: 5.3 µL/min/1e6 cells
– | – | – | 193 (≈ 90.4 µg/mL) | – | 14 | < 5.54 | – | < 5.40 | 3.5 | Not Active | – | – | – | – | – | – | CS(=O)(=O)c1ccc2[nH]c3c(c2c1)CN(C(=O)[C@@H]1CCCC[C@H]1C(=O)NC1(C#N)CC1)CC3 | –
89 | 3 | 8.40 | 540 (≈ 221 µg/mL) | – | 36 | < 5.54 | – | < 5.40 | – | Not Active | – | – | – | – | – | – | N#CC1(NC(=O)[C@@H]2CCCC[C@H]2C(=O)N2CCc3[nH]c4cc(F)ccc4c3C2)CC1 | –
